In ChEMBL document CHEMBL1132611, “Novel, potent, and selective phosphodiesterase-4 inhibitors as antiasthmatic agents: synthesis and biological activities of a series of 1-pyridylnaphthalene derivatives” (J Med Chem, 1999):

How the values were obtained:
Phosphodiesterase 3 [1] = target: T1, Phosphodiesterase 3 (Homo sapiens, UniProt Q14432+Q13370); experiment: In vitro inhibition of Phosphodiesterase 3 activity from guinea pig cardiac ventricle; assay type: protein assay, Cavia porcellus; settings: target entry is the homologue from another species
Summary of the method: (§1)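 PDE1, 2 and 3 came from guinea pig cardiac ventricle and PDE4 and 5 from lung, separated by Resource-Q anion exchange on a sodium acetate gradient at pH 6.5. Assays used 1.0 µM [3H]cAMP or [3H]cGMP in 50 mM Tris-HCl pH 8.0, 5 mM MgCl2 and 4 mM 2-mercaptoethanol, for 30 min at 30 °C. Substrate hydrolysis was kept at or below 20%. Triplicates were run at 3–4 inhibitor levels, and IC50 was read graphically.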

Phosphodiesterase 4 [2] = target: T2, Phosphodiesterase 4 (Homo sapiens, UniProt P27815+Q08499+Q07343+Q08493); experiment: In vitro inhibition of Phosphodiesterase 4 from guinea pig lung; assay type: protein assay, Cavia porcellus; settings: target entry is the homologue from another species
Cavia porcellus [3] = experiment: Change in guinea pig heart rate at 0.03 mg/kg intravenous dose; assay type: functional
Cavia porcellus [4] = experiment: Inhibition of antigen-induced bronchoconstriction in guinea pigs at 0.03 mg/kg intravenous dose; assay type: functional
Summary of the method: (§2)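 Male Hartley guinea pigs were passively sensitised with iv rabbit anti-ovalbumin antiserum and challenged with ovalbumin 30 µg/kg iv 20–28 h later. Animals were under α-chloralose anaesthesia, ventilated, and paralysed with gallamine. Overflow volume was measured by Konzett–Rössler and expressed as a percentage of the maximum. Compound was given iv 2 min before challenge. ED50 came from the dose–inhibition curve with 95% confidence limits.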

Cavia porcellus [5] = experiment: Inhibition of antigen-induced bronchoconstriction in guinea pigs at 0.01 mg/kg intravenous dose; assay type: functional; summary of the method: as §2
Phosphodiesterase 1 = Phosphodiesterase 1 (Homo sapiens, UniProt P54750+Q01064+Q14123); experiment: Inhibition of Phosphodiesterase 1 of guinea pig cardiac ventricle; assay type: protein assay, Cavia porcellus; settings: target entry is the homologue from another species; summary of the method: as §1
Phosphodiesterase 4 [6] = target: T2, Phosphodiesterase 4; experiment: Displacement of [3H]- rolipram binding to guinea pig brain; assay type: tissue-based, Cavia porcellus; settings: target entry is the homologue from another species
Summary of the method: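 Guinea pig brain membranes were made by homogenising in 20 mM Tris-HCl pH 7.4 with 2 mM MgCl2 and 0.1 mM DTT, spun at 45000g, washed and stored at -80 °C. Competition used 3 nM [3H]-(±)-rolipram at 30 °C for 60 min in 25 mM Tris-HCl pH 7.4, 5 mM MgCl2 and 0.05 mM 5'-AMP. Bound ligand was separated by filtration and counted by scintillation.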

Cavia porcellus [7] = species: Cavia porcellus; experiment: Inhibition of histamine-induced bronchoconstriction in guinea pigs (95% confidence); assay type: functional
Summary of the method: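 Guinea pigs received intraduodenal compound, and bronchoconstriction was induced with histamine dihydrochloride 2 µg/kg iv. Pulmonary inflation pressure was recorded in ventilated, gallamine-paralysed animals. ED50 was taken from the dose–inhibition curve using at least three doses, with 95% confidence limits.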

Cavia porcellus [8] = experiment: Inhibition of antigen-induced bronchoconstriction in guinea pigs 0.1 mg/kg intravenous dose; assay type: functional; summary of the method: as §2
Cavia porcellus [9] = experiment: Change in guinea pig heart rate at 0.1 mg/kg intravenous dose; assay type: functional
Phosphodiesterase 4 [10] = target: T2, Phosphodiesterase 4; experiment: Emetic effect in ferrets at peroral 30 mg/kg dose; assay type: functional, organism-based; set-up: dose 30 mg/kg; settings: Mustela putorius furo; target entry is the homologue from another species
Cavia porcellus [11] = experiment: Change in guinea pig heart rate at 0.01 mg/kg intravenous dose; assay type: functional
Cavia porcellus [12] = species: Cavia porcellus; experiment: Inhibition of antigen-induced bronchoconstriction in guinea pigs (95% confidence); assay type: functional; summary of the method: as §2
Phosphodiesterase 4 [13] = target: T2, Phosphodiesterase 4; experiment: Emetic effect in ferrets at peroral 100 mg/kg; assay type: functional, organism-based; set-up: dose 100 mg/kg; settings: Mustela putorius furo; target entry is the homologue from another species
Phosphodiesterase 4 [14] = target: T2, Phosphodiesterase 4; experiment: Emetic effect in ferrets at peroral 10 mg/kg; assay type: functional, organism-based; set-up: dose 10 mg/kg; settings: Mustela putorius furo; target entry is the homologue from another species
Cavia porcellus [15] = experiment: Inhibition of antigen-induced bronchoconstriction in guinea pigs at 1 mg/kg intravenous dose; assay type: functional; summary of the method: as §2
Cavia porcellus [16] = experiment: Inhibition of antigen-induced bronchoconstriction in guinea pigs 0.3 mg/kg intravenous dose; assay type: functional; summary of the method: as §2
Cavia porcellus [17] = experiment: Change in guinea pig heart rate at 0.3 mg/kg intravenous dose; assay type: functional
Cavia porcellus [18] = experiment: Change in guinea pig heart rate at 1 mg/kg intravenous dose; assay type: functional
Phosphodiesterase 3 [19] = target: T1, Phosphodiesterase 3; experiment: Inhibition of guinea pig cardiac ventricle Phosphodiesterase 3; assay type: protein assay, Cavia porcellus; settings: target entry is the homologue from another species; summary of the method: as §1
Cavia porcellus [20] = species: Cavia porcellus; experiment: Inhibition of antigen-induced bronchoconstriction in guinea pigs; assay type: functional; summary of the method: as §2
Cavia porcellus [21] = experiment: Change in guinea pig heart rate at 3 mg/kg intravenous dose; assay type: functional
Cavia porcellus [22] = experiment: Inhibition of antigen-induced bronchoconstriction in guinea pigs 3 mg/kg intravenous dose; assay type: functional; summary of the method: as §2

SMILES	IC50 (Phosphodiesterase 3 [1]) [µM]	IC50 (Phosphodiesterase 4 [2]) [µM]	IC50 (Phosphodiesterase 1) [µM]	Reduction (Cavia porcellus [8]) [%]	Heart rate (Cavia porcellus [9]) [delta beats min-1]	Reduction (Cavia porcellus [15]) [%]	also measured
COc1cc2c(-c3ccnc(-n4nc(-c5cccnc5)c5ccccc5c4=O)c3)c(CO)c(CO)cc2cc1OC1CCCC1.Cl	0.69	0.03	–	–	–	–	–
COc1cc2cc(COC(C)=O)c(COC(C)=O)c(-c3ccnc(-n4nc(-c5cccnc5)c5ccccc5c4=O)c3)c2cc1OC.Cl	3.5	0.19	–	–	–	–	–
COc1cc2cc(CO)c(CO)c(-c3ccnc(-n4nc(-c5cccnc5)c5ccccc5c4=O)c3)c2cc1OC.Cl	0.29	0.00063	2	73	1	–	Heart rate (Cavia porcellus [3]): 3 delta beats min-1; Reduction (Cavia porcellus [4]): 61%; Reduction (Cavia porcellus [5]): 34%; Ki (Phosphodiesterase 4 [6]): 0.0035 µM; ED50 (Cavia porcellus [7]): 1.1 mg/kg; Emesis (vomiting/tested) (Phosphodiesterase 4 [10]): 4; Heart rate (Cavia porcellus [11]): 1 delta beats min-1; ED50 (Cavia porcellus [12]): 0.022 mg/kg; Emesis (vomiting/tested) (Phosphodiesterase 4 [13]): 4; Emesis (vomiting/tested) (Phosphodiesterase 4 [14]): 6
COc1cc2cc(CO)c(CO)c(-c3ccnc(-n4ccccc4=O)c3)c2cc1OC	2	0.08	50	–	–	–	–
COc1cc2cc(CO)cc(-c3ccnc(-n4nc(-c5cccnc5)c5ccccc5c4=O)c3)c2cc1OC.Cl	0.081	0.0007	–	–	–	33	–
COc1cc2cc(CO)c(CO)c(-c3ccnc(-n4nc(-c5ccccn5)c5ccccc5c4=O)c3)c2cc1OC.Cl	0.17	0.00055	4	40	5	87	Heart rate (Cavia porcellus [3]): 3 delta beats min-1; Reduction (Cavia porcellus [4]): -25%; Reduction (Cavia porcellus [16]): 78%; Heart rate (Cavia porcellus [17]): 7 delta beats min-1; ED50 (Cavia porcellus [12]): 0.18 mg/kg; Heart rate (Cavia porcellus [18]): 22 delta beats min-1
COc1cc2c(-c3ccnc(-n4nc(-c5cccnc5)c5ccccc5c4=O)c3)c(CO)c(CO)cc2cc1OCc1ccccc1.Cl.Cl	–	0.7	–	–	–	–	IC50 (Phosphodiesterase 3 [19]): > 100 µM
COc1cc2cc(CO)c(CO)c(-c3ccnc(-n4nc(-c5ccncc5)c5ccccc5c4=O)c3)c2cc1OC.Cl	0.1	0.00049	2	15	12	92	Reduction (Cavia porcellus [16]): 82%; Heart rate (Cavia porcellus [17]): 10 delta beats min-1; Heart rate (Cavia porcellus [18]): 29 delta beats min-1; ED50 (Cavia porcellus [20]): 0.17 mg/kg
COc1cc2cc(CO)c(CO)c(-c3ccnc(-n4ccc(=O)c5ccccc54)c3)c2cc1OC	0.4	0.04	9	–	–	–	–
COc1cc2cc(CO)c(CO)c(-c3ccnc(-n4nc(-c5cccnc5)c5ccccc5c4=O)c3)c2cc1OCc1ccccc1.Cl	16	0.017	–	–	–	–	–
COc1cc2cc(CO)c(CO)c(-c3ccnc(-n4ncc5ccccc5c4=O)c3)c2cc1OC	0.25	0.00068	5	25	16	87	Heart rate (Cavia porcellus [21]): 55 delta beats min-1; Reduction (Cavia porcellus [22]): 91%; ED50 (Cavia porcellus [12]): 0.24 mg/kg; Heart rate (Cavia porcellus [18]): 11 delta beats min-1
